ChEMBL document CHEMBL1152488, “Synthesis and evaluation of pyrido[1,2-a]pyrimidines as inhibitors of nitric oxide synthases” (Eur J Med Chem, 2009)
Activity calls are given as the source filed them. The rule behind the calls is not given here.

What was measured:
Nitric oxide synthase 3 = biological target: T1, Nitric oxide synthase 3 (Bos taurus, UniProt P29473); assay: Inhibition of bovine recombinant eNOS expressed in Escherichia coli assessed as conversion of [gamma-14C]L-arginine to [14C]L-citrulline by radioactive assay
T1 sequence (P29473 whole entry): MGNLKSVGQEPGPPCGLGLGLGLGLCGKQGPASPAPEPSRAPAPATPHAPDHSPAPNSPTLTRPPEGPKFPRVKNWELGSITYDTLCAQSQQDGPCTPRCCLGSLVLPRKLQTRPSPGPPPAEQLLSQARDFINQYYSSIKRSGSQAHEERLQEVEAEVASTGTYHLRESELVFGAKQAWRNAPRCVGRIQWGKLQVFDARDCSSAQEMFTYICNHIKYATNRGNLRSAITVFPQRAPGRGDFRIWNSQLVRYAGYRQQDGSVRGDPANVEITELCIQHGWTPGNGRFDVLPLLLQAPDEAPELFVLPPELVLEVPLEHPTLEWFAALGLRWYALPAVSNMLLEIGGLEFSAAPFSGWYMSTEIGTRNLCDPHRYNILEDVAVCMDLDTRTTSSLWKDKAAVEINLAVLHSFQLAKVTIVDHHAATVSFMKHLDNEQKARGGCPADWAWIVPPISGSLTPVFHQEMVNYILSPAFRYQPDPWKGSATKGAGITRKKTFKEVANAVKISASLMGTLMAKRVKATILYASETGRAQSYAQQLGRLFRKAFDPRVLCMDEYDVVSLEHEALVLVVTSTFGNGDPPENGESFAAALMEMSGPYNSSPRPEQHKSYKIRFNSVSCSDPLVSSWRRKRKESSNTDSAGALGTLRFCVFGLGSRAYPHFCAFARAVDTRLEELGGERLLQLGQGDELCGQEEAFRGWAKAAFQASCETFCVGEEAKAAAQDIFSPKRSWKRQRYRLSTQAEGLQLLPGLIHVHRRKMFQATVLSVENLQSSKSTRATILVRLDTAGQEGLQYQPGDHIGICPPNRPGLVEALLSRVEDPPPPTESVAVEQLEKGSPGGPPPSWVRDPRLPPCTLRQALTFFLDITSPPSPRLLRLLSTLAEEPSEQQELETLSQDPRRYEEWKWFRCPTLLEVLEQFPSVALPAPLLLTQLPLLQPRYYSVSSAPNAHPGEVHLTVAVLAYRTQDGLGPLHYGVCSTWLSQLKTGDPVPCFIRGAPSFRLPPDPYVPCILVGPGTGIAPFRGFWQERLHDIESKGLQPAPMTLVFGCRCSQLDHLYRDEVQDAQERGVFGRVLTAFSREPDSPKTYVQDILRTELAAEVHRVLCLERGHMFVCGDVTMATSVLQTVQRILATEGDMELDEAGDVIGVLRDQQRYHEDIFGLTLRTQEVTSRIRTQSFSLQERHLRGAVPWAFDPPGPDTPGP
Outline: (§1)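 CaCl2/CaM present for nNOS (S. cerevisiae) and eNOS (E. coli) but omitted for iNOS (E. coli). Citrulline separated by Dowex cation exchange, then scintillation counting.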

Nitric oxide synthase 1 = Nitric oxide synthase 1 (Rattus norvegicus, UniProt P29476); assay: Inhibition of rat recombinant nNOS expressed in Saccharomyces cerevisiae assessed as conversion of [gamma-14C]L-arginine to [14C]L-citrulline by radioactive assay; outline: as §1
Sequence of Nitric oxide synthase 1 (P29476 whole entry): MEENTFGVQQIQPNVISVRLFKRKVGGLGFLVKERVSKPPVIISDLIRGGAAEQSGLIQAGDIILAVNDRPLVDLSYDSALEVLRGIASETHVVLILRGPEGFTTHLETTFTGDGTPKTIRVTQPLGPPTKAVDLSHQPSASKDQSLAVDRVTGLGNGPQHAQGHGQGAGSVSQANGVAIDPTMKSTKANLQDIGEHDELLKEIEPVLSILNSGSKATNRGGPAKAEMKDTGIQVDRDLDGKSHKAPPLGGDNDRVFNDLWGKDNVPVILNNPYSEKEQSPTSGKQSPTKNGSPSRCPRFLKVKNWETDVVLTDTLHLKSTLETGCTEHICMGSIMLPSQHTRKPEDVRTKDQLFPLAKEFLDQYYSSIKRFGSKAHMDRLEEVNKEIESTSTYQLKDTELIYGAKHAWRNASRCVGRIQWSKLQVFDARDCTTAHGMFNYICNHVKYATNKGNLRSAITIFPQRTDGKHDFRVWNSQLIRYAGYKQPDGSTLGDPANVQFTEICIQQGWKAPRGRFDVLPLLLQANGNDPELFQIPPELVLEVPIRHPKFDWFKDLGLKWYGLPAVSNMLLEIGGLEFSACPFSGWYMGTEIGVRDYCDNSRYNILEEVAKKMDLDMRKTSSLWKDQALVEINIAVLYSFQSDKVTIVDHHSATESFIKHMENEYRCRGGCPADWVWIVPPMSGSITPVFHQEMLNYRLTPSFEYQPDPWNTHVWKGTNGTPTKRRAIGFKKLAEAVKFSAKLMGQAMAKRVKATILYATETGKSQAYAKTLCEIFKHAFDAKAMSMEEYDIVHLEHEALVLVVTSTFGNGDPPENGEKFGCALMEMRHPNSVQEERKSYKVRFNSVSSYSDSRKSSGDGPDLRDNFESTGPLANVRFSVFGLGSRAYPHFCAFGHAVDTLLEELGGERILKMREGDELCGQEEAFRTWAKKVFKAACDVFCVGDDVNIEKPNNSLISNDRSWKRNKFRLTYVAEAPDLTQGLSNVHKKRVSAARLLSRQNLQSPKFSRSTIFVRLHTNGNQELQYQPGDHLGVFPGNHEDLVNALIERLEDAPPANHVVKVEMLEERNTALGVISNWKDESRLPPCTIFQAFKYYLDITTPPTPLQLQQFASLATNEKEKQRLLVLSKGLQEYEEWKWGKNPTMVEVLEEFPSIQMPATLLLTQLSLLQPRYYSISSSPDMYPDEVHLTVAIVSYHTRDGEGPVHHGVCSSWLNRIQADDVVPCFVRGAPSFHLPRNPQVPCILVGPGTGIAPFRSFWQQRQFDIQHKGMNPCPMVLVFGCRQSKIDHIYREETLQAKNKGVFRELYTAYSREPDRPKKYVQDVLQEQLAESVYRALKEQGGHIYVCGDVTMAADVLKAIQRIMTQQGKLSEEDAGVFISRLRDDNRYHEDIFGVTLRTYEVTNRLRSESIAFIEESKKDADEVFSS

[1] = biological target: T2, Nitric oxide synthase, inducible (Mus musculus, UniProt P29477); assay: Inhibition of mouse recombinant iNOS expressed in Escherichia coli assessed as conversion of [gamma-14C]L-arginine to [14C]L-citrulline by radioactive assay; outline: as §1
T2 sequence (P29477 whole entry): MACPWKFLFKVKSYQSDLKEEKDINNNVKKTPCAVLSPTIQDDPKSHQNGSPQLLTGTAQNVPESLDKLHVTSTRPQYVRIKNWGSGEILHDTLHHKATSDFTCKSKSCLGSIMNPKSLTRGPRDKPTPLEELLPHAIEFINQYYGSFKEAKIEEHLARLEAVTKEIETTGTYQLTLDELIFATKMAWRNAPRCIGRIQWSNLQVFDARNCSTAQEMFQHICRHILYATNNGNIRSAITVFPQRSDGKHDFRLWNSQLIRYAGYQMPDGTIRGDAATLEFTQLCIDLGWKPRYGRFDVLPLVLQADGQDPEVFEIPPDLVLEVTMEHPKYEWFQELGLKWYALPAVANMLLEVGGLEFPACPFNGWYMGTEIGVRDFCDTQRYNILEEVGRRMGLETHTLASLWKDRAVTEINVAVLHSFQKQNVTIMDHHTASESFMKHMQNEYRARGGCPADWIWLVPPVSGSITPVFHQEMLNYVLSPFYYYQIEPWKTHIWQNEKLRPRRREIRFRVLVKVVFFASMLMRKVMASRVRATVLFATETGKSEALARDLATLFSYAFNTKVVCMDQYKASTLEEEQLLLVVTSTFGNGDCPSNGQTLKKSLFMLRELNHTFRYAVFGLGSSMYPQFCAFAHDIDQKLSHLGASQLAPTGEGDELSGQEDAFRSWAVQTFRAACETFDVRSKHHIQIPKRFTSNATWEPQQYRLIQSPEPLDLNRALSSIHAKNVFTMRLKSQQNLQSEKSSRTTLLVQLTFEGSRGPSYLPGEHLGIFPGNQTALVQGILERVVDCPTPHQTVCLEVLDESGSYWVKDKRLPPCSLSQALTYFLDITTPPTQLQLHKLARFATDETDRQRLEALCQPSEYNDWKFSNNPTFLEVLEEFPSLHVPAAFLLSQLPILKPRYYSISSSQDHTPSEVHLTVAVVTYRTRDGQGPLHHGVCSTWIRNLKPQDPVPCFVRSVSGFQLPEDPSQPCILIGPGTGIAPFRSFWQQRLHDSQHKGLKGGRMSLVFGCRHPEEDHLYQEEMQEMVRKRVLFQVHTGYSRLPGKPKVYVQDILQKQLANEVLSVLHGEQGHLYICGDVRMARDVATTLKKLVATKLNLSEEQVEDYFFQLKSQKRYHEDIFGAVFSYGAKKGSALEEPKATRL

[2] = biological target: T2, Nitric oxide synthase, inducible; assay: Inhibition of mouse recombinant iNOS expressed in Escherichia coli assessed as NADPH consumption after 2 mins by spectrophotometry
Outline: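 Murine iNOS from E. coli (15–50 nM final) in 50 mM Hepes pH 7.4 with 5 mM DTT, 100 µM CaCl2, 200 µM NADPH, 10 µM H4B, 100 µM L-arginine and 100 µM compound. Cofactors and compound preincubated 2 min at 37 °C, enzyme added, and A340 followed for 3 min (ε 6.2 mM-1 cm-1). Given as % of 1% DMSO control NADPH oxidase rate.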

[3] = Dissociation constant, pKa of the compound; format: physicochemical
Outline: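 UV spectrophotometric titration. Compound dissolved in 10% aqueous methanol, then mixed 1:1 with NaOH (0.002–6 M) and 1 M HCl to a final 150 µM. Absorbance read at 312 nm across the pH series.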

[4] = biological target: T2, Nitric oxide synthase, inducible; assay: Inhibition of mouse iNOS expressed in insect Sf9 cells by competitive binding assay
[5] = biological target: T3, Nitric oxide synthase, inducible (Mus musculus) (UniProt P29477); assay: Inhibition of mouse iNOS expressed in insect Sf9 cells at 1 mM preincubated for 15 mins followed by compound dilution
T3 sequence (whole entry): T2 sequence (P29477 whole entry)

SMILES | IC50 (Nitric oxide synthase 3) [µM] | IC50 (Nitric oxide synthase 1) [µM] | IC50 [1] [µM] | IC50 [2] [µM] | pKa [3] | Ki [4] [µM] | Activity [5]
CC1=CC2=NCC(C(=O)c3ccc(-c4ccc(C#N)cc4)cc3)CN2C=C1.Cl (stereo not given) | 12 | 128 | 50 | 11 |  |  | 
CC1=CC2=NCC(C(=O)c3ccc(-c4ccc(Br)cc4)cc3)CN2C(C)=C1 (stereo not given) | 188 |  | 120 |  |  |  | 
O=C(c1ccc(Br)cc1)C1CN=C2C=CC=CN2C1 (stereo not given) |  |  |  |  | 12.4 |  | 
CC1=CC2=NCC(C(=O)c3ccc(OCc4ccc(Cl)cc4)cc3)CN2C=C1.[O-][Cl+3]([O-])([O-])O (stereo not given) | 12 |  |  |  |  |  | 
CC1=CC2=NCC(C(=O)c3ccc(-c4ccc(Br)cc4)cc3)CN2C=C1.[O-][Cl+3]([O-])([O-])O (stereo not given) |  |  | 28 |  |  | 14 | inactive
CC1=CC2=NCC(C(=O)c3ccc4cc(C)ccc4c3)CN2C(C)=C1.[O-][Cl+3]([O-])([O-])O (stereo not given) | 53 | 60 | 35 |  |  |  | 
COc1ccc(-c2ccc(C(=O)C3CN=C4C=C(C)C=CN4C3)cc2)cc1.Cl (stereo not given) | 60 | 87 | 18 |  |  | 15 | 
CC1=CC2=NCC(C(=O)c3ccc4cc(C)ccc4c3)CN2C=C1.[O-][Cl+3]([O-])([O-])O (stereo not given) |  |  | 29 |  |  | 23 | 
